Experimental data taken from ChEMBL document CHEMBL2086265, “Design of inhibitors of Helicobacter pylori glutamate racemase as selective antibacterial agents: incorporation of imidazoles onto a core pyrazolopyrimidinedione scaffold to improve bioavailabilty” (Bioorg Med Chem Lett, 2012).
In brackets after ≈: the same amount, converted by molar mass.

Key:
[1] = Intrinsic clearance in human liver microsomes at 2 uM assessed per mg of protein; format: ADME, Microsome; settings: read-out: CLH
[2] = Intrinsic clearance in mouse liver microsomes at 2 uM assessed per mg of protein; format: ADME, Microsome; settings: read-out: CLH
Helicobacter pylori [3] = test: Antibacterial activity against wild type Helicobacter pylori 055; format: functional
Glutamate racemase = target: T1, Glutamate racemase (Helicobacter pylori J99, UniProt Q9ZLT0); test: Inhibition of Helicobacter pylori J99 glutamate racemase
T1 sequence (Q9ZLT0 whole entry): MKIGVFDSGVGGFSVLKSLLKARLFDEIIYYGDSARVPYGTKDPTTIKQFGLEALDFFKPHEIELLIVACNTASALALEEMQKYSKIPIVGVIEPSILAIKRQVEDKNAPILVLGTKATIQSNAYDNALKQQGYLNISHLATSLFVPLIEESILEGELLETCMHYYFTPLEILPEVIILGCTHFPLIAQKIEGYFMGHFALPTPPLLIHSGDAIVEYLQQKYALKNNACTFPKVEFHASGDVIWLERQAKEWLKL
How it was run: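 The racemase was expressed from the murI gene of H. pylori J99 chromosomal DNA. IC50 was taken as the mean of duplicate determinations, using a method cited from earlier work.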

Helicobacter pylori [4] = test: Antibacterial activity against AcrAB-TolC efflux pump-dificient Helicobacter pylori; format: functional

microsomal CLint at 2 µM [1]	microsomal CLint at 2 µM [2]	MIC (Helicobacter pylori [3])	IC50 (Glutamate racemase)	MIC (Helicobacter pylori [4])	SMILES
< 14 µL/min/mg	96 µL/min/mg	8 µg/mL (≈ 15.2 µM)	55 nM	1 µg/mL (≈ 1.9 µM)	Cn1cc(C#N)cc1-c1c2c(=O)n(CC#N)c(=O)n(CC3CC3)c2nn1Cc1ccnc2ccc(Cl)cc12
19 µL/min/mg	53 µL/min/mg	3 µg/mL (≈ 5.8 µM)	39 nM		CC(=O)c1cc(-c2c3c(=O)n(C)c(=O)n(CC4CC4)c3nn2Cc2ccnc3ccc(Cl)cc23)n(C)c1
< 14 µL/min/mg	64 µL/min/mg	8 µg/mL (≈ 16.8 µM)	230 nM		Cn1cnnc1-c1c2c(=O)n(C)c(=O)n(CC3CC3)c2nn1Cc1ccnc2ccc(Cl)cc12
< 14 µL/min/mg	61 µL/min/mg	> 32 µg/mL	740 nM		Cc1nc(N)sc1-c1c2c(=O)n(C)c(=O)n(CC3CC3)c2nn1Cc1ccnc2ccc(Cl)cc12
< 14 µL/min/mg	15 µL/min/mg	4 µg/mL (≈ 8.16 µM)	72 nM	1 µg/mL (≈ 2.04 µM)	CCn1c(=O)c2c(-c3cncn3C)n(Cc3ccnc4ccc(Cl)cc34)nc2n(CC2CC2)c1=O
< 14 µL/min/mg	< 14 µL/min/mg	8 µg/mL (≈ 15.2 µM)	250 nM	4 µg/mL (≈ 7.59 µM)	Cn1cc(C#N)nc1-c1c2c(=O)n(C3CC3)c(=O)n(CC3CC3)c2nn1Cc1ccnc2ccc(Cl)cc12
> 100 µL/min/mg	> 100 µL/min/mg	18 µg/mL (≈ 37.7 µM)	260 nM		CC(C)Cn1c(=O)n(C)c(=O)c2c(-c3cccn3C)n(Cc3ccnc4ccc(Cl)cc34)nc21
47 µL/min/mg	44 µL/min/mg	8 µg/mL (≈ 15.6 µM)	63 nM	2 µg/mL (≈ 3.89 µM)	CC#CCn1c(=O)c2c(-c3cncn3C)n(Cc3ccnc4ccc(Cl)cc34)nc2n(CC2CC2)c1=O
> 100 µL/min/mg	> 100 µL/min/mg	32 µg/mL (≈ 55.2 µM)	470 nM	32 µg/mL (≈ 55.2 µM)	Cn1cc(C#N)cc1-c1c2c(=O)n(CCn3cccn3)c(=O)n(CC3CC3)c2nn1Cc1ccnc2ccc(Cl)cc12
59 µL/min/mg	> 100 µL/min/mg	1 µg/mL (≈ 2 µM)	60 nM	0.25 µg/mL (≈ 0.499 µM)	Cc1cc(C#N)oc1-c1c2c(=O)n(C)c(=O)n(CC3CC3)c2nn1Cc1ccnc2ccc(Cl)cc12
30 µL/min/mg	33 µL/min/mg	2 µg/mL (≈ 3.8 µM)	80 nM	0.13 µg/mL (≈ 0.247 µM)	Cn1cc(C#N)cc1-c1c2c(=O)n(C3CC3)c(=O)n(CC3CC3)c2nn1Cc1ccnc2ccc(Cl)cc12
41 µL/min/mg	> 100 µL/min/mg	64 µg/mL (≈ 106 µM)	260 nM	4 µg/mL (≈ 6.62 µM)	Cn1cc(C#N)cc1-c1c2c(=O)n(CC#CCn3ccnc3)c(=O)n(CC3CC3)c2nn1Cc1ccnc2ccc(Cl)cc12
34 µL/min/mg	> 100 µL/min/mg	8 µg/mL (≈ 15.7 µM)	280 nM		Cc1sc(N)nc1-c1c2c(=O)n(C)c(=O)n(CC3CC3)c2nn1Cc1ccnc2ccc(Cl)cc12
94 µL/min/mg	> 100 µL/min/mg	4 µg/mL (≈ 7.97 µM)	86 nM		CC(C)Cn1c(=O)n(C)c(=O)c2c(-c3cc(C#N)cn3C)n(Cc3ccnc4ccc(Cl)cc34)nc21
92 µL/min/mg	> 100 µL/min/mg	32 µg/mL (≈ 67.2 µM)	900 nM		Cc1nc[nH]c1-c1c2c(=O)n(C)c(=O)n(CC3CC3)c2nn1Cc1ccnc2ccc(Cl)cc12
20 µL/min/mg	> 100 µL/min/mg	8 µg/mL (≈ 16.8 µM)	220 nM		Cc1c[nH]nc1-c1c2c(=O)n(C)c(=O)n(CC3CC3)c2nn1Cc1ccnc2ccc(Cl)cc12
17 µL/min/mg	> 100 µL/min/mg	4 µg/mL (≈ 8.37 µM)	170 nM		CC(C)Cn1c(=O)n(C)c(=O)c2c(-c3cncn3C)n(Cc3ccnc4ccc(Cl)cc34)nc21
		4 µg/mL (≈ 9.04 µM)	120 nM		CC(C)Cn1c(=O)n(C)c(=O)c2c(-c3cncn3C)n(Cc3cccc4ccccc34)nc21
